Calls of active or inactive are those of the source. The rule behind the calls is not given here.
Tests used:
A 172 = assay: Cytotoxicity against human A172 cells after 3 days by neutral red dye-based photometric method; type: cell-based; conditions: a 172, 72 h
Procedure, shortened: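 Uninfected cells run as in the CPE assay (33 °C, 3 days, same media) with compound. Viability by neutral red staining and 540 nm absorbance. CC50 from dose-response curves, triplicate experiments.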

[1] = Selectivity index, ratio of CC50 for human RD cells to EC50 for Enterovirus D68 […] infected in human RD cells; type: toxicity, cell-based; conditions: read-out: Ratio CC50/EC50
Procedure, shortened: (§1)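 RD cells in DMEM with 10% FBS were infected at about 90% confluency at MOI about 0.01, giving full CPE by 3 days, in DMEM with 2% FBS and 30 mM MgCl2 at 33 °C. Compounds and P/S were added 1 h after infection. Viability was read by neutral red uptake (A540). CC50 came from uninfected cells. Means were from triplicates, and SI = CC50/EC50.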

Influenza B virus = assay: Antiviral activity against Influenza B virus (B/Brisbane/60/2008) at 10 uM after 2 days by plaque assay; type: functional, organism-based
enterovirus D68 [2] = assay: Antiviral activity against Enterovirus D68 US/MO/14-18947 infected in human A172 cells assessed as inhibition of virus-induced cytopathic effect incubated for 5 mins under shaking condition and measured after 3 days by neutral red dye-based photometric method; type: functional, organism-based; conditions: Enterovirus D, US/MO/14-18947, A 172
Procedure, shortened: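 A172 cells (DMEM, 10% FBS) grown ~90% confluent, infected with EV-D68 at ~MOI 0.3 in DMEM/2% FBS/30 mM MgCl2 and kept at 33 °C. P/S and compounds added 1 h later. Brief orbital shaking, then 3-day incubation. Neutral red staining with 540 nm absorbance. EC50 from best-fit dose-response curves in triplicate.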

RD = assay: Inhibition of 2C protein in Enterovirus D68 US/KY/14-18953 infected in human RD cells assessed as reduction of viral RNA synthesis at 1 uM measured at 9 hrs post infection by reagent-based RT-qPCR method relative to control; type: cell-based
Procedure, shortened: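 DNase-treated. 1.2 µg reverse-transcribed with oligo(dT)18. qPCR run 95 °C 10 min, then 40 cycles of 95 °C 15 s/60 °C 60 s, with melt curve. Compared with DMSO control, one-way ANOVA, mean of two experiments ± SD.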

enterovirus D68 [3] = assay: Antiviral activity against Enterovirus D68 US/MO/14-18949 infected in human RD cells assessed as inhibition of virus-induced cytopathic effect incubated for 5 mins under shaking condition and measured after 3 days by neutral red dye-based photometric method; type: functional, organism-based; conditions: Enterovirus D, US/MO/14-18949, RD
Procedure, shortened: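 RD cells seeded one day ahead to ~90% confluence, PBS (Mg/Ca) wash, infected at ~MOI 0.01 with EV-D68 in DMEM/2% FBS/30 mM MgCl2 at 33 °C, 5% CO2. Compounds and 1% P/S added after 1 h. Plates shaken ~5 min, held 3 days, viable cells stained with neutral red (66 µg/ml), A540 read. EC50 from dose-response fits, triplicates.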

[4] = Selectivity index, ratio of CC50 for human RD cells to EC50 for Enterovirus D68 US/IL/14-18956 infected in human RD cells; type: toxicity, cell-based; conditions: read-out: Ratio CC50/EC50; procedure, shortened: as §1
[5] = Selectivity index, ratio of CC50 for human SH-SY5Y cells to EC50 for Enterovirus D68 US/KY/14-18953 infected in human SH-SY5Y cells; type: toxicity, cell-based; conditions: read-out: Ratio CC50/EC50
Procedure, shortened: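 SH-SY5Y cells grown in 50% DMEM/50% F-12 with 10% FBS and 1% P/S to about 90% confluency, then infected at MOI about 1 in DMEM with 2% FBS and 30 mM MgCl2 at 33 °C. Compounds were added after 1 h. Neutral red staining was read at 540 nm after 3 days. CC50 came from uninfected cells under the same conditions. Values were triplicate dose-response fits, and SI = CC50/EC50.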

[6] = Selectivity index, ratio of CC50 for human RD cells to EC50 for Enterovirus D68 US/MO/14-18947 infected in human RD cells; type: toxicity, cell-based; conditions: read-out: Ratio CC50/EC50

Question: For `O=C(NCCN1CCCC1)c1cc(-c2cccs2)nc2ccccc12`, which CC50 (A 172) is on record?
Answer: Its CC50 is 65400 nM.

Question: What about the selectivity ratio [1] of the same compound?
Answer: The selectivity ratio was 571.

Question: What about the Activity (Influenza B virus) of the same compound?
Answer: Its Activity is “inactive”.

Question: What about the EC50 (enterovirus D68 [2]) of the same compound?
Answer: The EC50 was 200 nM.

Question: What about the inhibition (RD) of the same compound?
Answer: Its inhibition is over 99%.

Question: And the EC50 (enterovirus D68 [3])?
Answer: The EC50 was 50 nM.

Question: And the selectivity ratio [4]?
Answer: Its selectivity ratio is 800.

Question: And the selectivity ratio [5]?
Answer: Its selectivity ratio is 933.

Question: What about the selectivity ratio [6] of the same compound?
Answer: The selectivity ratio was 667.
